SENP1 FRET inh: inhibitors of human SENP1 SUMO protease catalytic domain; hit rate 0.21% among 360,000; inhibition, % at 10 µM; recombinant SENP1 catalytic domain, CyPet-SUMO1-YPet FRET cleavage; AID 624204; Q9P0U3;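 active means inhibition at least 30% at 10 µM, raw YFP signal under a set limit, fluorescence ratio 0.5 to 1.5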;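 further: 0% = enzyme with DMSO and 100% = no enzyme wells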
Target sequence (Q9P0U3 419-644 limits assumed): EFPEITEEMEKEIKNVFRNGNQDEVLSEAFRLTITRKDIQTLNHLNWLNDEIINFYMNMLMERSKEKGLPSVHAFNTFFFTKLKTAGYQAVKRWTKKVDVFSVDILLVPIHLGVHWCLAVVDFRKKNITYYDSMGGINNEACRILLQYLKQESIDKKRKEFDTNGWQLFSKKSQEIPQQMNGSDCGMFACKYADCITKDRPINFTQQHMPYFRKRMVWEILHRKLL
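System: Recombinant human SENP1 catalytic domain, His6-tagged | Incubation: Enzyme reaction for 50 min at room temperature, dark | Medium: Tris pH 8 with BME, BSA, NP40 and catalase | Also added: 25 nM SUMO1 FRET substrate | Compound: 10 µM single point, 0.5% DMSO | Measured by: FRET fluorescence in CFP and YFP emission channels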
ADAM10 inh: inhibits human ADAM10 | inhibition, % at 7 µM | recombinant ADAM10, EDANS/DABCYL FRET peptide cleavage, 3 h | O14672 | hit rate 0.62% among 370,000 | AID 720582;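 active means inhibition above a per-campaign cutoff equal to the mean of compounds falling between control-based bounds plus 3 SD, cut at about 20% in these data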;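 further: 0% = DMSO wells while the 100% control is not disclosed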
ADAM17 inh: ADAM17 inhibition, QFRET primary screen; P78536; recombinant ADAM17, EDANS/DABCYL FRET peptide cleavage; inhibition, % at 6.95 µM; hit rate 0.83% among 370,000; AID 720648;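 active means inhibition above the mean of compounds lying between control limits plus 3 SD, set per campaign, cut at about 8.5% in these data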;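 further: 0% = DMSO-only wells as the low control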
FAS-TE inh: inhibitors of human fatty acid synthase thioesterase domain; inhibition, % at 15 µM; hit rate 0.67% among 360,000; recombinant FAS-TE, OMFH fluorogenic substrate, fluorescence endpoint; AID 602261; P49327;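 active means compounds whose normalised, plate-corrected inhibition of enzyme fluorescence in the single-dose primary screen is 50% or more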;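 further: 0% = DMSO with enzyme and 100% = substrate without enzyme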
ADAM10 confirm: human ADAM10 inhibition, confirmation; shares compounds with ADAM10 inh; ADAM10 QFRET peptide cleavage, EDANS fluorescence; inhibition, % at 6.95 µM; hit rate 1% among 2,100;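 active means inhibition above about 20% chosen separately for each screening run, limit read from the data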;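 further: 0% = DMSO wells and 100% = marimastat wells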
ADAM17 ctr: ADAM17 inhibition, counter-screen for ADAM10 exosite hits; inhibition, % at 6.95 µM; ADAM17 QFRET peptide cleavage, EDANS fluorescence; shares compounds with ADAM10 inh; hit rate 0.5% among 2,100;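 active means mean triplicate inhibition above the solvent-only control wells' mean plus 3 SD, cut at about 12% in these data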;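 further: 0% = DMSO wells and 100% = marimastat wells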
ADAM10 ctr: inhibits human ADAM10 in ADAM17 exosite counter-screen; hit rate 47% among 2,900; inhibition, % at 6.95 µM; shares compounds with ADAM17 inh; recombinant ADAM10, EDANS/DABCYL FRET peptide cleavage, 3 h;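 active means mean inhibition over the triplicate runs exceeds the activity threshold set in the earlier primary screen, cut at about 20% in these data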;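 further: 0% = DMSO wells and 100% = marimastat wells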
ADAM17 confirm: human ADAM17 inhibition, confirmation; shares compounds with ADAM17 inh; recombinant ADAM17, EDANS/DABCYL QFRET peptide cleavage; inhibition, % at 6.95 µM; hit rate 65% among 2,900; AID 743257;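 active means mean inhibition across replicates above the hit cutoff set in the primary screen, cut at about 8.5% in these data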;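 further: 0% = DMSO wells and 100% = marimastat wells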
Starred values were filed as active, the others as inactive; i = inactive; / = no result shown. Hits are enriched below; roughly 1.9% of the tested compounds scored in any of these assays.

SMILES	SENP1 FRET inh	ADAM10 inh	ADAM17 inh	FAS-TE inh	ADAM10 ctr	ADAM17 confirm	others
C[C@H]1[C@H](NC(=O)c2cccc(Cl)c2)CC[C@@]23CCCN2C(=O)CCC[C@@H]13	/	-8.0	-3.6	/	/	/
Cc1cccc(C(O)c2ncc(-c3cccc(C(F)(F)F)c3)[nH]2)c1C (configuration not stated)	0.7	22.5*	14.7*	11.6	4.7	7.1	ADAM10 confirm=1.9;ADAM17 ctr=-0.2
Cc1ccc(S(=O)(=O)Nc2cc(Cl)c(O)c3ncccc23)cc1	0.5	11.1	14.2*	8.6	8.4	16.7*
O=Cc1cn(-c2ccccc2)nc1-c1ccccc1	-0.5	1.2	-0.7	4.9	/	/
COc1ccc(Cl)cc1Cn1c(C)c(C(=O)NCc2ccc(F)cc2)sc1=O	0.5	27.3*	11.0*	25.2	11.7	4.9	ADAM10 confirm=1.8;ADAM17 ctr=1.2
CC1(c2nnnn2Cc2ccccc2)CSCC(=O)N1Cc1cccs1 (configuration not stated)	/	2.7	2.2	/	/	/
Clc1ccccc1NCSC1=NCCS1	2.2	-4.0	-4.6	4.9	/	/
O=C(/C=C/c1ccc(O)c(O)c1)c1ccc(S(=O)(=O)N2CCCCCC2)cc1	5.7	34.3*	18.3*	-7.6	26.9*	16.7*	ADAM10 confirm=5.6;ADAM17 ctr=1.6
COc1ccc(CNS(=O)(=O)c2cc(Cl)ccc2N2CC[C@@H](O)C2)cc1	/	-7.9	-1.4	/	/	/
CNc1nc(N)c([N+](=O)[O-])c(Nc2cccc(OC)c2)n1	/	5.7	2.5	/	/	/
CC(=O)N1CCN(c2ccc(N3CCN(Cc4ccccc4)[C@H](C)C3)c(C)c2)[C@H](C)C1	/	-11.0	-4.0	/	/	/
CCOC(=O)[C@H]1[C@H]2COc3ccc(OC)cc3[C@@H]2N2C(=O)c3cc(C)ccc3NC(=O)[C@@]12C	0.7	-2.2	0.7	-0.4	/	/
COC(=O)C1=C(C)N(C)C(=NCc2ccc3c(c2)OCO3)NC1c1cccc(Cl)c1 (configuration not stated)	/	0.1	-2.5	/	/	/
CS/C(=C\[N+](=O)[O-])Nc1ccc(Cl)cc1	-0.5	16.2	11.6*	-3.1	2.3	1.2
CCCCCOC(=O)Nc1ccc(S(=O)(=O)Nc2cccc([N+](=O)[O-])c2)cc1	2.1	26.7*	11.0*	25.1	23.8*	12.7*	ADAM10 confirm=2.8;ADAM17 ctr=2.3
Cc1ccc(NC(=O)[C@@H]2CC(=O)O[C@@H]2c2ccccc2)c(C)c1	/	-3.0	-3.0	/	/	/
O=C(Nc1nc2c(Br)cccc2s1)c1ccc2c(c1)OCCO2	/	-9.1	-1.5	/	/	/
CCc1ccc(/C=c2\s/c(=C\C(=O)C(C)(C)C)[nH]c2=O)cc1	-14.8	32.9*	16.6*	18.6	19.9*	17.0*	ADAM10 confirm=11.4;ADAM17 ctr=4.6
Cc1ccc(C2CC(c3cccs3)=NN2C(=O)CSc2nc(=O)n3ccc(C)cc3n2)cc1 (configuration not stated)	-27.2	-16.0	-3.4	45.8	/	/
COC(=O)[C@]12C[C@H](CC(=O)NCc3cccc(C(F)(F)F)c3)C(=O)N(CCc3ccc(OC)c(OC)c3)C1=C[C@H](C(C)C)O[C@@H]2C1CC1	/	22.3*	12.7*	/	22.1*	8.9*	ADAM10 confirm=-0.3;ADAM17 ctr=0.0
Cc1ccc(C(C(=O)NC2CCCCC2)N(Cc2ccccc2)C(=O)Cc2c[nH]c3ccccc23)o1 (configuration not stated)	-4.2	20.2*	15.0*	16.4	18.0	12.1*	ADAM10 confirm=7.0;ADAM17 ctr=2.2
O=C(CSC1CC(=O)N(CC(c2ccccc2)c2ccccc2)C1=O)Nc1ccc(Cl)cc1 (configuration not stated)	-0.4	24.7*	16.3*	24.0	31.6*	19.9*	ADAM10 confirm=8.9;ADAM17 ctr=3.5
CC1=C(C(=O)Nc2ccccc2)C(c2ccncc2)C(C#N)=C(SCC(=O)NC2CC2)N1 (configuration not stated)	-2.3	-2.8	-4.1	-3.9	/	/
CCOc1cc(/C=C/c2ccc3cccc([N+](=O)[O-])c3n2)cc(Cl)c1O	7.3	25.1*	15.3*	8.5	11.4	5.2	ADAM10 confirm=0.4;ADAM17 ctr=0.5
COc1ccc(NC(=O)c2cc(S(=O)(=O)N(Cc3ccccc3)c3ccccc3)ccc2Cl)cn1	2.5	20.0*	9.6*	26.2	23.0*	11.9*	ADAM10 confirm=9.2;ADAM17 ctr=2.5
SMILES	SENP1 FRET inh	ADAM10 inh	ADAM17 inh	FAS-TE inh	ADAM10 ctr	ADAM17 confirm	others
FC(F)(F)c1cccc(NC(=S)NCc2ccc(Cl)cc2)c1	2.0	22.3*	9.1*	33.8	26.1*	15.0*	ADAM10 confirm=2.9;ADAM17 ctr=2.3
CCCOc1ccccc1C(=O)N(Cc1cccs1)C1CCS(=O)(=O)C1 (configuration not stated)	0.5	11.2	10.5*	0.4	9.8	8.2
COc1ccc([C@H]2OC(=O)C[C@H]2C(=O)N2CCCC2)cc1OC	/	-3.7	-0.6	/	/	/
CCCN1Cc2cc(OC)ccc2-c2ccccc2S1(=O)=O	2.6	-12.7	-1.6	5.1	/	/
COc1ccc(Cn2cc(F)c(=O)n(CCC(C)C)c2=O)cc1[N+](=O)[O-]	0.8	15.7	9.8*	18.2	-4.2	0.4
O=C1CCC[C@H]2C[C@H](NCc3ccccc3Cl)CC[C@]23CCCN13	/	-2.9	-1.6	/	/	/
CCCCNc1nc2c(S(=O)(=O)c3ccccc3)nnn2c2ccccc12	2.4	-4.8	-4.7	-2.0	/	/
COc1ccc(S(=O)(=O)Nc2ccc(Nc3ccccc3)cc2)cc1	0.6	21.0*	12.2*	24.5	12.9	11.1*	ADAM10 confirm=7.3;ADAM17 ctr=1.4
COC(=O)C[C@@H]1CC[C@@H]2[C@H](COc3ccc(NC(=O)c4ccc(F)c(F)c4)cc3C(=O)N2C)O1	/	-4.3	0.6	/	/	/
Cc1ccc(NC(=O)COC(=O)/C(=C/c2cccs2)c2cccs2)cc1S(=O)(=O)N(C)C	-3.8	24.1*	15.3*	27.3	11.6	13.0*	ADAM10 confirm=6.6;ADAM17 ctr=2.9
COC(=O)[C@]12C[C@H](CC(=O)NCCCCc3ccccc3)C(=O)N(CCc3ccc(OC)c(OC)c3)C1=C[C@H](COCc1ccccc1)O[C@@H]2C	/	3.9	-0.9	/	/	/

Compound activity: PubChem BioAssay, several laboratories
